Published values pooled from the literature.
Lines come from different studies, so protocols differ.
Target: G protein-coupled receptor kinase 4 (GRK4, Homo sapiens, UniProt P32298)

Compound	test	setting	remaining binding
CN(C)c1nccc(-c2cnn3ncccc23)n1	binding	1 µM	100%
O=C(Nc1c[nH]nc1C(=O)NC1CCNCC1)c1cc(F)cc(F)c1	binding, competition with immobilised ligand	1 µM	100%
O=C(c1ccc(Nc2ncc(Cl)c(-c3cc4ccccc4s3)n2)cc1)N1CCC(N2CCCC2)CC1	binding, competition with immobilised ligand	1 µM	3.5%
COc1ccnn2ncc(-c3ccnc(N(C)C)n3)c12	binding	1 µM	79%
COc1cnc(Nc2cccc(S(N)(=O)=O)c2)nc1N1CCN(c2ccccc2)CC1	binding, competition with immobilised ligand	1 µM	100%
CN(C)c1nccc(-c2cnc3ncccn23)n1	binding	1 µM	88%
O=C(NCCCN1CCOCC1)c1ccc(Nc2ncc(Cl)c(-c3ccc(Cl)s3)n2)cc1	binding, competition with immobilised ligand	1 µM	2.7%
COc1ccc2c(O[C@@H]3C[C@H]4C(=O)N[C@]5(C(=O)O)CC5/C=C\CCCCC[C@H](NC(=O)OC5CCCC5)C(=O)N4C3)cc(-c3csc(NC(=O)C(C)C)n3)nc2c1C (stereo partly drawn)	cell-free assay, competition with immobilised ligand	1 µM	67%
Nc1ncc2c(n1)-c1c([nH]c3ccc(C#CC4CC4)cc13)CCCC2	binding, competition with immobilised ligand	1 µM	91%
O=C(NCCCN1CCOCC1)c1ccc(Nc2nccc(-c3cc4ccccc4s3)n2)cc1	binding, competition with immobilised ligand	1 µM	1.4%
O=C(Nc1cccnn1)N1CC(C/C=C/c2cncc(Oc3ccc(C(F)(F)F)cn3)n2)C1	cell-free assay, competition with immobilised ligand	1 µM	100%
CC1CCCN1c1nccc(-c2cnn3ncccc23)n1 (stereo not drawn)	binding	1 µM	75%
COc1ncc2cc3ccccc3nc2c1C#N	cell-free assay, competition with immobilised ligand	5 µM	99%
Nc1c(C(=O)NCc2ccc(C(=O)NCCCC3CCCCC3)cc2)cnn1-c1ccccc1	cell-free assay, competition with immobilised ligand	0.1 µM	100%
C=CC(=O)N1CCC(C(=O)NCC(=O)N2CCN(c3nc(-c4cnc(N)nc4C(F)F)nc(N4CCOCC4)n3)CC2)CC1	binding, competition with immobilised ligand	1 µM	100%
N#CC1(c2ccccn2)CCN(Cc2cc(C(=O)N3CCCC3)c(=O)n3ccccc23)CC1	cell-free assay, competition with immobilised ligand	1 µM	86%
CN(CCCC(F)(F)F)c1nccc(-c2cnn3ncccc23)n1	binding	1 µM	100%
Nc1cnc(N2CCc3cc(S(=O)(=O)Nc4c(F)cc(Cl)cc4F)cc(N4CCCC4=O)c32)nc1	cell-free assay, competition with immobilised ligand	1 µM	100%
CNC(=O)[C@@H]1CC[C@@H](n2c(-c3ccc4cnccc4c3)nc3ccc(C(=O)NCc4cccc(C(N)=O)c4)cc32)C1	binding, competition with immobilised ligand	1 µM	93%
CCCCN(CCCC)C(=O)CN1C[C@H](c2cc(OC)c3c(c2)OCO3)[C@@H](C(=O)O)[C@@H]1CC(C)(C)CCC	cell-free assay, competition with immobilised ligand	1 µM	100%
C[C@@H]1CCN(c2nccc(-c3cnn4ncccc34)n2)C1	binding	1 µM	56%
